Assay results reported in ChEMBL document CHEMBL5724801, “EUbOPEN Chemogenomics Library - Multiplex” (2024).
Several values for one entry are separate records, joined by “and”; a condition that tells them apart may be missing. Identical values can stand only once.

System: Fibroblast
Assay: Multiplex assay against human fibroblast
Format: toxicity, cell-based
In short: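 Live cells were stained at seeding with Hoechst33342, BioTracker Green Microtubule Cytoskeleton Dye, MitoTracker Red and Annexin V Alexa Fluor 680. Following compound addition, they were imaged on a CQ1 microscope at 37°C and 5% CO2 and gated by CellPathfinder machine learning into Hoechst high-intensity objects or normal cells, with normal cells split into healthy, pyknosed or fragmented nuclei and pyknosed cells into mitotic or apoptotic. Tubulin, mitochondrial-mass and membrane-permeability phenotypes are per cents of healthy-nucleus cells.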

[1] = 12 h, 1 µM, compound concentration 1 uM
[2] = 12 h, 10 µM, compound concentration 10 uM
[3] = 24 h, 1 µM, compound concentration 1 uM
[4] = 24 h, 10 µM, compound concentration 10 uM
[5] = 48 h, 1 µM, compound concentration 1 uM
[6] = 48 h, 10 µM, compound concentration 10 uM

Compound: CSc1nc(NC2CCCC2)c([N+](=O)[O-])c(NC2CCCC2)n1 [GS-39783]
- Population Apoptotic (%) [1]: 50% and 39%
- Population Fragmented Nuclei (%) [1]: 16% and 28%
- Population Healthy Nuclei (%) [1]: 66% and 46%
- Population Hoechst High Intensity Objects (%) [1]: 3% and 5%
- Population Membrane Permeable-Phenotype (%) [1]: 2% and 10%
- Population Mitochondria Different-Phenotype (%) [1]: 6% and 10%
- Population Mitotic Cells (%) [1]: 50% and 60%
- Population Normal (%) [1]: 96% and 94%
- Population Pyknosed Nuclei (%) [1]: 16% and 25%
- Population Tubulin-Different-Phenotype (%) [1]: 29% and 57%
- Total Cell Count [1]: 137 and 135
- Population Apoptotic (%) [2]: 54% and 36%
- Population Fragmented Nuclei (%) [2]: 16% and 25%
- Population Healthy Nuclei (%) [2]: 62% and 52%
- Population Hoechst High Intensity Objects (%) [2]: 5% and 6%
- Population Membrane Permeable-Phenotype (%) [2]: 0% and 4%
- Population Mitotic Cells (%) [2]: 45% and 63%
- Population Normal (%) [2]: 94% and 93%
- Population Pyknosed Nuclei (%) [2]: 21%
- Population Tubulin-Different-Phenotype (%) [2]: 39% and 70%
- Total Cell Count [2]: 184 and 165
- Population Apoptotic (%) [3]: 30% and 32%
- Population Fragmented Nuclei (%) [3]: 12% and 31%
- Population Healthy Nuclei (%) [3]: 69% and 44%
- Population Hoechst High Intensity Objects (%) [3]: 2%
- Population Membrane Permeable-Phenotype (%) [3]: 3% and 10%
- Population Mitochondria Different-Phenotype (%) [3]: 4% and 12%
- Population Mitotic Cells (%) [3]: 69% and 67%
- Population Normal (%) [3]: 97%
- Population Pyknosed Nuclei (%) [3]: 17% and 23%
- Population Tubulin-Different-Phenotype (%) [3]: 27% and 60%
- Total Cell Count [3]: 132 and 133
- Population Apoptotic (%) [4]: 58% and 36%
- Population Fragmented Nuclei (%) [4]: 17% and 25%
- Population Healthy Nuclei (%) [4]: 65% and 52%
- Population Hoechst High Intensity Objects (%) [4]: 2% and 7%
- Population Membrane Permeable-Phenotype (%) [4]: 0% and 6%
- Population Mitochondria Different-Phenotype (%) [4]: 4% and 10%
- Population Mitotic Cells (%) [4]: 41% and 63%
- Population Normal (%) [4]: 97% and 92%
- Population Pyknosed Nuclei (%) [4]: 17% and 21%
- Population Tubulin-Different-Phenotype (%) [4]: 33% and 57%
- Total Cell Count [4]: 172 and 164
- Population Apoptotic (%) [5]: 70% and 33%
- Population Fragmented Nuclei (%) [5]: 22% and 41%
- Population Healthy Nuclei (%) [5]: 69% and 44%
- Population Hoechst High Intensity Objects (%) [5]: 4% and 3%
- Population Mitochondria Different-Phenotype (%) [5]: 5% and 14%
- Population Mitotic Cells (%) [5]: 30% and 66%
- Population Normal (%) [5]: 95% and 96%
- Population Pyknosed Nuclei (%) [5]: 7% and 14%
- Population Tubulin-Different-Phenotype (%) [5]: 29% and 60%
- Total Cell Count [5]: 134 and 129
- Population Apoptotic (%) [6]: 66% and 60%
- Population Fragmented Nuclei (%) [6]: 19% and 40%
- Population Healthy Nuclei (%) [6]: 65% and 46%
- Population Hoechst High Intensity Objects (%) [6]: 2% and 6%
- Population Membrane Permeable-Phenotype (%) [6]: 1% and 6%
- Population Mitochondria Different-Phenotype (%) [6]: 5% and 7%
- Population Mitotic Cells (%) [6]: 33% and 40%
- Population Normal (%) [6]: 97% and 93%
- Population Pyknosed Nuclei (%) [6]: 14% and 13%
- Population Tubulin-Different-Phenotype (%) [6]: 41% and 60%
- Total Cell Count [6]: 168 and 193

Compound: CC(C)c1noc(N2CCC(COc3ccc(-c4ccc(S(C)(=O)=O)cc4)nc3)CC2)n1 [GSK-1292263]
- Population Apoptotic (%) [1]: 38% and 29%
- Population Fragmented Nuclei (%) [1]: 14% and 18%
- Population Healthy Nuclei (%) [1]: 74% and 50%
- Population Hoechst High Intensity Objects (%) [1]: 2% and 6%
- Population Membrane Permeable-Phenotype (%) [1]: 0% and 4%
- Population Mitochondria Different-Phenotype (%) [1]: 1% and 5%
- Population Mitotic Cells (%) [1]: 61% and 70%
- Population Normal (%) [1]: 97% and 93%
- Population Pyknosed Nuclei (%) [1]: 11% and 31%
- Population Tubulin-Different-Phenotype (%) [1]: 21% and 41%
- Total Cell Count [1]: 189 and 149
- Population Apoptotic (%) [2]: 39% and 35%
- Population Healthy Nuclei (%) [2]: 65% and 45%
- Population Hoechst High Intensity Objects (%) [2]: 3% and 2%
- Population Membrane Permeable-Phenotype (%) [2]: 1% and 6%
- Population Mitochondria Different-Phenotype (%) [2]: 5% and 10%
- Population Mitotic Cells (%) [2]: 60% and 64%
- Population Normal (%) [2]: 96% and 97%
- Population Pyknosed Nuclei (%) [2]: 26% and 27%
- Population Tubulin-Different-Phenotype (%) [2]: 39% and 61%
- Total Cell Count [2]: 162 and 145
- Population Apoptotic (%) [3]: 50% and 44%
- Population Fragmented Nuclei (%) [3]: 9% and 20%
- Population Healthy Nuclei (%) [3]: 78% and 53%
- Population Hoechst High Intensity Objects (%) [3]: 3% and 7%
- Population Membrane Permeable-Phenotype (%) [3]: 1% and 4%
- Population Mitochondria Different-Phenotype (%) [3]: 0% and 2%
- Population Mitotic Cells (%) [3]: 50% and 55%
- Population Normal (%) [3]: 96% and 92%
- Population Pyknosed Nuclei (%) [3]: 11% and 25%
- Population Tubulin-Different-Phenotype (%) [3]: 17% and 41%
- Total Cell Count [3]: 182 and 142
- Population Apoptotic (%) [4]: 52% and 46%
- Population Fragmented Nuclei (%) [4]: 12% and 21%
- Population Healthy Nuclei (%) [4]: 67% and 55%
- Population Hoechst High Intensity Objects (%) [4]: 2% and 3%
- Population Membrane Permeable-Phenotype (%) [4]: 1% and 10%
- Population Mitochondria Different-Phenotype (%) [4]: 5% and 10%
- Population Mitotic Cells (%) [4]: 47% and 53%
- Population Normal (%) [4]: 97% and 96%
- Population Pyknosed Nuclei (%) [4]: 20% and 23%
- Population Tubulin-Different-Phenotype (%) [4]: 50% and 56%
- Total Cell Count [4]: 168 and 123
- Population Apoptotic (%) [5]: 66% and 54%
- Population Fragmented Nuclei (%) [5]: 19% and 27%
- Population Healthy Nuclei (%) [5]: 74% and 47%
- Population Hoechst High Intensity Objects (%) [5]: 3% and 8%
- Population Membrane Permeable-Phenotype (%) [5]: 0% and 13%
- Population Mitochondria Different-Phenotype (%) [5]: 1% and 4%
- Population Mitotic Cells (%) [5]: 33% and 45%
- Population Normal (%) [5]: 96% and 91%
- Population Tubulin-Different-Phenotype (%) [5]: 22% and 55%
- Total Cell Count [5]: 193 and 156
- Population Apoptotic (%) [6]: 63% and 50%
- Population Fragmented Nuclei (%) [6]: 13% and 31%
- Population Healthy Nuclei (%) [6]: 65% and 51%
- Population Hoechst High Intensity Objects (%) [6]: 2% and 0%
- Population Membrane Permeable-Phenotype (%) [6]: 0% and 9%
- Population Mitochondria Different-Phenotype (%) [6]: 8% and 14%
- Population Mitotic Cells (%) [6]: 36% and 50%
- Population Normal (%) [6]: 97% and 100%
- Population Pyknosed Nuclei (%) [6]: 20% and 17%
- Population Tubulin-Different-Phenotype (%) [6]: 48% and 76%
- Total Cell Count [6]: 164 and 125
